Data taken from ChEMBL document CHEMBL1124597, “Quinones. 4. Novel eicosanoid antagonists: synthesis and pharmacological evaluation” (J Med Chem, 1989).
pIC50: −log10 of the molar value.

Columns and labels:
Oryctolagus cuniculus [1] = organism: Oryctolagus cuniculus; test: In vitro percent inhibition against U-44,069 (10e-7 M) induced contraction of rabbit aorta at 10e-5 M concentration.; format: functional
In short: (§1)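 Rabbit aortic strips (2-3 mm × 3 cm) in Krebs-Henseleit, 37 °C, 95% O2/5% CO2, 2 g resting tension, isometric recording. Drugs (final 10⁻⁵ to 10⁻⁸ M, 0.01% DMSO) added 10 min before U-44069 (2-6 nM, about 50% of the 30 mM KCl contraction). Percent inhibition, or concentration reducing contraction by 50%; duplicate means.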

Oryctolagus cuniculus [2] = organism: Oryctolagus cuniculus; test: In vitro concentration that reduced U-44069-induced contraction of the rabbit aorta by 50%; format: functional; in short: as §1
Oryctolagus cuniculus [3] = organism: Oryctolagus cuniculus; test: In vitro percent inhibition against U-44,069 (10e-7 M) induced contraction of rabbit aorta at 10e-6 M concentration; format: functional; in short: as §1
Oryctolagus cuniculus [4] = organism: Oryctolagus cuniculus; test: In vitro concentration that reduced U-44069-induced contraction of the rabbit aorta; format: functional; settings: read-out: pA2 (converted); in short: as §1
Cavia porcellus [5] = test: In vivo percentage of inhibition against LTD -induced bronchoconstriction in guinea pig at a concentration of 20 mg/kg after 1 hour of oral administration; format: functional
In short: (§2)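 Urethane-anesthetized (1.5 g/kg ip) guinea pigs given gallamine (1 mg/kg iv); bronchoconstriction measured by Konzett-Rössler overflow. Challenge was U-46619, LTD4 or PAF at 10 μg/kg iv, or IgG1-mediated in animals sensitized ip with egg albumin (1 mg/kg)/FCA and used 3 weeks later. Drug given orally in 5% gum arabic 1 h before challenge; n = 8. ID50 = dose giving 50% inhibition.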

Cavia porcellus [6] = test: In vivo percentage of inhibition against U-46619 -induced bronchoconstriction in guinea pig at a concentration of 5 mg/kg after 1 hour of oral administration.; format: functional; in short: as §2
Cavia porcellus [7] = test: In vivo percentage of inhibition against LTD -induced bronchoconstriction in guinea pig at a concentration of 5 mg/kg after 1 hour of oral administration; format: functional; in short: as §2
Cavia porcellus [8] = test: In vivo percentage of inhibition against U-46619-induced bronchoconstriction in guinea pig at a concentration of 20 mg/kg when after 1 hour of oral administration; format: functional; in short: as §2
Cavia porcellus [9] = organism: Cavia porcellus; test: In vitro concentration that reduced U-46619-induced contraction of guinea pig lung; settings: read-out: pA2 (converted)
Cavia porcellus [10] = organism: Cavia porcellus; test: In vitro concentration that reduced U-44069-induced aggregation of guinea pig platelets by 50%; format: functional
In short: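 PRP from conscious male guinea pigs, blood taken by cardiac puncture into 3.15% citrate (1:9); platelets adjusted to 450 000/μL. PRP preincubated 2 min at 37 °C, then incubated 2 min with U-44069 at a concentration giving submaximal aggregation. IC50 = antagonist concentration reducing aggregation by 50%.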

Oryctolagus cuniculus [11] = organism: Oryctolagus cuniculus; test: In vitro percent inhibition against U-44,069 (10e-7 M) induced contraction of rabbit aorta at 10e-7 M concentration; format: functional; in short: as §1

Work on `CC1=C(C)C(=O)C(C(CCCCCC(=O)O)c2cccc(C(F)(F)F)c2)=C(C)C1=O` (configuration not stated) yielded an Inhibition (Oryctolagus cuniculus [1]) of 64%.
Work on `COc1ccc(C(CCCCCC(=O)O)C2=C(C)C(=O)C(C)=C(C)C2=O)cc1` (configuration not stated) yielded a pIC50 (Oryctolagus cuniculus [2]) of 5.52, an Inhibition (Oryctolagus cuniculus [3]) of 3% and an Inhibition (Oryctolagus cuniculus [1]) of 100%.
For `CC1=C(C)C(=O)C(CCCCCCC(=O)O)=C(C)C1=O`, the Inhibition (Oryctolagus cuniculus [1]) was 8%.
In the case of `CC1=C(C)C(=O)C(C(CCCCCC(=O)O)c2ccc(C)cc2)=C(C)C1=O` (configuration not stated), the pIC50 (Oryctolagus cuniculus [2]) was 6.00, the Inhibition (Oryctolagus cuniculus [3]) was 50% and the Inhibition (Oryctolagus cuniculus [1]) was 100%.
For `CC1=C(C)C(=O)C(C(CCCCCC(=O)NC(C)c2ccccc2)c2ccccc2)=C(C)C1=O` (configuration not stated), the Inhibition (Oryctolagus cuniculus [1]) was 33%.
In the case of `CC1=C(C)C(=O)C([C@@H](CCCCCC(=O)O)c2ccccc2)=C(C)C1=O`, the Kb (Oryctolagus cuniculus [4]) was 229 nM, the inhibition in vivo at 20 mg/kg (Cavia porcellus [5]) was 65% and the inhibition in vivo at 5 mg/kg (Cavia porcellus [6]) was 47%. For the same compound, the inhibition in vivo at 5 mg/kg (Cavia porcellus [7]) was 27%, the inhibition in vivo at 20 mg/kg (Cavia porcellus [8]) was 68% and the Kb (Cavia porcellus [9]) was 295 nM. For the same compound, the pIC50 (Cavia porcellus [10]) was 4.89.
With `CC1=C(C)C(=O)C(C(CCCCCCC(=O)O)c2ccccc2)=C(C)C1=O` (configuration not stated) the pIC50 (Oryctolagus cuniculus [2]) was 5.49, the Inhibition (Oryctolagus cuniculus [3]) was 0% and the Inhibition (Oryctolagus cuniculus [1]) was 98%.
Work on `CC1=C(C)C(=O)C(C(CCCCCCO)c2ccccc2)=C(C)C1=O` (configuration not stated) yielded an Inhibition (Oryctolagus cuniculus [1]) of 0%.
For `CC1=C(C(CCCCCC(=O)O)c2ccc(F)cc2)C(=O)c2ccccc2C1=O` (configuration not stated), the Inhibition (Oryctolagus cuniculus [11]) was 78%, the Inhibition (Oryctolagus cuniculus [3]) was 100% and the Inhibition (Oryctolagus cuniculus [1]) was 100%.
Compound `COc1ccccc1C(CCCCCC(=O)O)C1=C(C)C(=O)C(C)=C(C)C1=O` (configuration not stated) has an Inhibition (Oryctolagus cuniculus [1]) of 0%.
With `COC(=O)CCCCCC(C1=C(C)C(=O)C(C)=C(C)C1=O)c1ccccc1` (configuration not stated) the pIC50 (Oryctolagus cuniculus [2]) was 5.85, the Inhibition (Oryctolagus cuniculus [3]) was 36% and the Inhibition (Oryctolagus cuniculus [1]) was 95%.
`CC1=C(C)C(=O)C(C(CCCCCCCCC(=O)O)c2ccccc2)=C(C)C1=O` (configuration not stated) was tested, and the Inhibition (Oryctolagus cuniculus [1]) was 41%.
`CC1=C(C)C(=O)C(C(C)CCCCCC(=O)O)=C(C)C1=O` (configuration not stated) was tested, and the Inhibition (Oryctolagus cuniculus [1]) was 0%.
With `CC1=C(C)C(=O)C(C(CCCCCC(=O)O)c2cccc(F)c2)=C(C)C1=O` (configuration not stated) the pIC50 (Oryctolagus cuniculus [2]) was 5.72, the Inhibition (Oryctolagus cuniculus [3]) was 31% and the Inhibition (Oryctolagus cuniculus [1]) was 100%.
In the case of `CC1=C(C)C(=O)C(C(CCCCCC(=O)NCC(=O)O)c2ccccc2)=C(C)C1=O` (configuration not stated), the Inhibition (Oryctolagus cuniculus [1]) was 0%.
Work on `CC1=C(C)C(=O)C(C(CCCCC(=O)O)c2ccccc2)=C(C)C1=O` (configuration not stated) yielded an Inhibition (Oryctolagus cuniculus [1]) of 63%.
`CC1=C(C)C(=O)C(C(CCCCCC(=O)O)c2ccc(Cl)cc2)=C(C)C1=O` (configuration not stated) showed an Inhibition (Oryctolagus cuniculus [11]) of 17%, a pIC50 (Oryctolagus cuniculus [2]) of 6.55 and an Inhibition (Oryctolagus cuniculus [3]) of 91%. For the same compound, the Inhibition (Oryctolagus cuniculus [1]) was 100%.
For `CC1=C(C)C(=O)C(C(CCCCCC(=O)O)c2ccc(C(C)C)cc2)=C(C)C1=O` (configuration not stated), the Inhibition (Oryctolagus cuniculus [1]) was 4%.
Work on `CC1=C(C)C(=O)C(C(CCc2cccc(C(=O)O)c2)c2ccccc2)=C(C)C1=O` (configuration not stated) yielded an Inhibition (Oryctolagus cuniculus [3]) of 0% and an Inhibition (Oryctolagus cuniculus [1]) of 89%.
`CC1=C(C)C(=O)C(C(CCCCC(C)(C)C(=O)O)c2ccccc2)=C(C)C1=O` (configuration not stated) showed an Inhibition (Oryctolagus cuniculus [1]) of 12%.
